Only some compounds are listed: those with a hit (about 4.6% of all), similar ones and a draw of the others.
OX1R antag-1 = antagonists of human orexin 1 receptor (OX1R). Orexin/Hypocretin receptor type 1 (Homo sapiens), O43613. OX1R-expressing cells, FRET antagonist read-out. inhibition, % at 6.6 µM. 1.8% of 330,000 active; in the data active = inhibition mostly above about 38%, no sharp cut-off; inactive = mostly below about 40%;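 note: 0% = agonist challenge alone and 100% = reference antagonist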
GPR7 antag = GPR7 receptor antagonists, primary screen, cell-based, fluorescence, single concentration; Neuropeptides B/W receptor type 1 (Homo sapiens), P48145; GPR7-expressing cells, fluorescence antagonist assay; inhibition, % at 4.4 µM; 1.1% of 290,000 active; AID 1861, 2009; in the data active = inhibition above about 16%, passing the limit was not always enough;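 note: cells stimulated with the agonist NPW; 0% = agonist with vehicle and 100% = vehicle without agonist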
Target sequence (P48145 whole entry, looked up): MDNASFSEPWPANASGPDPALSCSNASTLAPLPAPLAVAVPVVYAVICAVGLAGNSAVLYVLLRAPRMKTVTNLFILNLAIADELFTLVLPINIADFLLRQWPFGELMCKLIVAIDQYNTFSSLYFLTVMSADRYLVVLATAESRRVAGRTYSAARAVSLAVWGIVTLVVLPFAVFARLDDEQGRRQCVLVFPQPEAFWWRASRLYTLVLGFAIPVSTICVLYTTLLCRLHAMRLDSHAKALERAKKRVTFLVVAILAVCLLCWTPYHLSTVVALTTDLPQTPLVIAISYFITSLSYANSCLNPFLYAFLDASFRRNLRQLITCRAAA
OX1R antag-2 = OX1R (HCRTR1) antagonists, primary screen, fluorescence, CHO/OX1R cells, Fluo-8 calcium, orexin A. Orexin/Hypocretin receptor type 1 (Homo sapiens), O43613. Fluo-8 calcium fluorescence. inhibition, % at 5 µM. 0.43% of 330,000 active;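 active = inhibition above its plate's threshold, mean inhibition of all tested compounds on the plate plus 3 SD, cut at about 37% in these data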;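 note: 0% = orexin A challenge wells and 100% = SB-334867-A antagonist wells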
TAAR1 agonist = human TAAR1 agonists, primary screen, Fluo-8 calcium fluorescence, CHO RD-HGA16 cells; Trace amine-associated receptor 1 (Homo sapiens), Q96RJ0; vehicle wells 0%, saturating PEA agonist 100%; activation, % at 3 µM; 0.99% of 360,000 active; AID 624467, 2012;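 active = activation above the mean activation of all test compounds in the run plus 3 SD, cut at about 38% in these data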
Target sequence (Q96RJ0 whole entry, looked up): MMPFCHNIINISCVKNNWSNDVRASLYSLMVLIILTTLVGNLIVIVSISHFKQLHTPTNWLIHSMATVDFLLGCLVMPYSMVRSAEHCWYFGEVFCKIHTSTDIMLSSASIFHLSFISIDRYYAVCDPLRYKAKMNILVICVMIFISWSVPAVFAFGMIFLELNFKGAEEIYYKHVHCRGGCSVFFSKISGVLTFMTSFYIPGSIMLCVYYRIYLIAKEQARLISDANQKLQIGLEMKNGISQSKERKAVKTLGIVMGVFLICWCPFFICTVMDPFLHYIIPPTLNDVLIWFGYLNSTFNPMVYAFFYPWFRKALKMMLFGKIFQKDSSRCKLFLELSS
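System: CHO-derived RD-HGA16 cells with stable Gα16 and human TAAR1 / Times: 17-24 h plating, Fluo-8 75 min 37 °C, 30 min RT / Technique: calcium-sensitive Fluo-8 signal, excitation 470-495, emission 515-575 nm / Measure: % activation relative to PEA EC100 response / Benchmarks: DMSO and PEA EC100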
CHO parental Ca = ATP-evoked calcium signal inhibitors, parental CHO, primary screen, counter-screen for OX1R antagonist project, cell-based, fluorescence, Fluo-8 calcium dye; parental CHO-K1, ATP-induced calcium, Fluo-8 fluorescence; inhibition, % at 5.6 µM; 0.63% of 330,000 active; AID 463079, 2010;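 active = inhibition above that plate's mean sample inhibition plus 3 SD, cut at about 26% in these data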;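 note: 0% = ATP-challenged DMSO wells and 100% = DMSO wells without ATP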
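Test system: untransfected parental CHO cell line. Compound: one dose, 5.6 µM nominal. Detection: intracellular calcium via Fluo-8 no-wash fluorescent dye. Measure: % inhibition. Benchmarks: ATP-challenged DMSO wells low, unchallenged DMSO wells high.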
TAAR1 antag = human TAAR1 antagonists, primary screen, Fluo-8 calcium fluorescence, CHO RD-HGA16 cells. Trace amine-associated receptor 1 (Homo sapiens), Q96RJ0. antagonist. inhibition, % at 3 µM. 1.5% of 360,000 active;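 active = inhibition above a per-plate cutoff, the mean inhibition of test compounds on that plate plus 3 SD, cut at about 49% in these data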;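 note: 0% = DMSO plus EC80 beta-PEA response and 100% = DMSO alone without agonist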
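System: RD-HGA16 CHO cells with stable hTAAR1 and Gα16 | Probe or stimulus: EC80 β-phenethylamine stimulus | Dosing: 3 µM, single point | Times: Dye loading 75 min at 37 °C, then 30 min room temperature | Measured by: Fluo-8 calcium-sensitive fluorescence | Read-out basis: % inhibition of agonist calcium response | Replicates: n of 1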
OX1R HTRF confirm = OX1R (HCRTR1) antagonists, confirmation, cell-based, HTRF | shares compounds with OX1R antag-1 | OX1R-expressing cells, HTRF antagonist assay | inhibition, % at 6.6 µM | 49% of 1,800 active; in the data active = inhibition above about 55%;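 note: CHO cells expressing OX1R stimulated with orexin A at about EC80; 0% = agonist challenge alone and 100% = reference antagonist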
CHO-K1 HTRF = signal inhibition in parental CHO-K1 cells, counter-screen for OX1R antagonist project, cell-based, HTRF | shares compounds with OX1R antag-1 | HTRF counterscreen | inhibition, % at 6.6 µM | 48% of 1,800 active | AID 493232, 2011; in the data active = inhibition above about 17%;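 note: 0% = agonist challenge with vehicle and 100% = vehicle alone without agonist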
Active calls of the source: *; . = no result given; + = active, no number.

SMILES	OX1R antag-1	GPR7 antag	OX1R antag-2	TAAR1 agonist	CHO parental Ca	TAAR1 antag	OX1R HTRF confirm	CHO-K1 HTRF
C[C@H](CCC(=O)NCC(=O)O)[C@H]1CC[C@H]2C3[C@H](O)C[C@@H]4C[C@H](O)CC[C@]4(C)[C@H]3C[C@H](O)[C@]12C (stereo partly drawn)	7	.	-8	0	-6	-7	.	.
NS(=O)(=O)c1ccc(NC(=O)c2cc(Cl)sc2Cl)cc1	6	-4	-8	1	15	1	.	.
CC(C)Cn1c(N)c(C(=O)COC(=O)CCNS(=O)(=O)c2ccccc2)c(=O)n(C)c1=O	99*	.	-10	11	-3	51*	22	2
O=C1OCC(c2ccccc2)=C1c1ccccc1	13	-22	-14	-1	-9	4	.	.
CCn1c(SCc2nc(-c3cccs3)no2)nnc1-c1c[nH]c2ccccc12	81*	14	10	18	-25	50*	43	3
C[C@@H]1CN([C@H](C)CO)S(=O)(=O)c2ccc(Br)cc2O[C@H]1CN(C)S(C)(=O)=O	.	.	.	4	.	-9	.	.
CC1CCc2nc(NC(=O)CSc3nc4ccccc4o3)sc2C1 (stereo not drawn)	89*	-3	-27	3	4	28	31	10
Cc1cccc(NC(=O)Nc2cccc(C#N)c2)n1	91*	-2	-21	-1	-13	8	54	5
C#Cc1ccc2c(c1)COc1c3ccccc3nn1-2	84*	.	-26	11	-27	4	60*	14
NC(=O)[C@@H]1CCCN1C(=O)[C@@H](Cc1ccccc1)NC(=O)[C@H]1O[C@@H](n2ccc(N)nc2=O)[C@H](O)[C@@H]1O	.	.	.	1	.	-4	.	.
CN(Cc1c(F)cccc1Cl)C(=O)c1ccc(NS(=O)(=O)c2ccc3[nH]c(=O)[nH]c3c2)cc1	15	.	-20	1	-6	-9	.	.
O=[N+]([O-])c1c(Nc2ccccc2O)cc(N2CCOCC2)c2nonc12	80*	-12	-14	5	-4	-11	42	34*
CCN1CCN(C2=C(NS(=O)(=O)c3ccc(NC(C)=O)cc3)C(=O)c3ccccc3C2=O)CC1	94*	0	-12	4	-18	-8	59*	104*
COc1cc2c(cc1NC(=O)CCCCCN1C(=O)CCC1=O)oc1ccccc12	80*	-3	26	0	-27	4	84*	14
O=C(NCCc1ccccc1)c1c(F)c(F)c(F)c(F)c1F	12	-11	-10	4	-2	6	.	.
O=C1c2cc(S(=O)(=O)N(CCO)CCO)ccc2-c2ccc(S(=O)(=O)N(CCO)CCO)cc21	111*	.	-6	2	3	-25	71*	72*
O=C(NCCc1ccccc1)[C@@H]1CC=C[C@@H]2CCN(Cc3ccc(Cl)c(Cl)c3)C(=O)[C@@H]21	82*	.	17	32	-29	17	66*	5
O=C(NCCCCO)c1c(-c2ccccc2)oc2c1C(OCCCCCO)CCC2 (stereo not drawn)	.	.	.	1	.	-23	.	.
Cc1c(NS(=O)(=O)c2cccc(C(=O)NCc3ccc(Cl)cc3)c2)c(=O)n(-c2ccccc2)n1C	84*	14	24	14	-24	-10	84*	0
O=C(/C=C/c1ccc([N+](=O)[O-])cc1)NNC(=O)C1CC1	137*	-17	1	3	-1	-7	49	66*
c1ccc(-c2nc3nc4ccccc4nc3n2Cc2ccco2)cc1	107*	-15	-13	6	-20	22	33	18*
Cn1c(=O)c(=O)n(C)c2cc([N+](=O)[O-])c([N+](=O)[O-])cc21	115*	-15	0	7	-6	-35	43	63*
O=[N+]([O-])c1cc(C(F)(F)F)ccc1NCCCN1CCOCC1	26	-1	-29	7	-13	-5	.	.
O=C(COc1ccc2ccccc2c1)Nc1cccc2cccnc12	81*	7	27	13	-23	25	45	-1
CCOc1ccc(NC(=O)/C(C#N)=C/c2cn(CC(=O)O)c3ccccc23)cc1	.	-13	.	-1	.	-18	.	.
SMILES	OX1R antag-1	GPR7 antag	OX1R antag-2	TAAR1 agonist	CHO parental Ca	TAAR1 antag	OX1R HTRF confirm	CHO-K1 HTRF
O=C(NNc1c2ccccc2nc2ccccc12)c1ccccc1Cl	83*	-7	-14	2	1	-10	50	-1
Cc1ccc(Cn2cc(CN3CC(N(C)C)CS3(=O)=O)nn2)cc1 (stereo not drawn)	.	.	.	2	.	-13	.	.
C#CCNc1cccc2c1S(=O)(=O)N[C@H](C)CO2	.	.	.	0	.	-9	.	.
CC1=C(C(=O)OC2CCCCC2)C(c2ccc(C)o2)C2=C(CCCC2=O)N1 (stereo not drawn)	99*	9	-32	0	-15	-6	87*	-1
CCCCCCCCN1C(=O)[C@@H](CC(=O)N2CCOCC2)C[C@@]2(C(=O)OC)C1=C[C@H](C(C)(C)C)O[C@@H]2C	.	.	.	3	.	-62	.	.
COc1ccccc1NC(=O)C(C)N1C(=O)C2CCCCC2C1=O (stereo not drawn)	9	.	12	-1	-17	1	.	.
Cc1nc(S/C(C(=O)O)=C2/C(=O)Nc3ccccc32)n[nH]1	78*	-11	-6	4	-2	-9	42	46*
CCN(C(=O)COC(=O)c1cc(S(=O)(=O)Nc2c(C)n(C)n(-c3ccccc3)c2=O)ccc1Cl)C1CCCCC1	80*	3	-13	-3	-23	-8	86*	1
CCOC(=O)[C@]12CCC=C1N(Cc1ccccc1)C(=O)[C@H](CC(=O)NCc1ccc(OC)c(OC)c1)C2	.	.	.	-1	.	-4	.	.
O=C(NN1C(=O)c2ccc(-c3ccc4c(c3)C(=O)N(NC(=O)c3cccnc3)C4=O)cc2C1=O)c1cccnc1	92*	-6	-9	7	-9	7	39	33*
c1ccc(N2CCN(c3ncnc4c3oc3ccccc34)CC2)cc1	90*	-10	26	15	-21	49*	65*	-28
O=C(CN1CCN(S(=O)(=O)c2ccc(Br)cc2)CC1)Nc1ccc(F)cc1F	3	13	-8	15	-10	7	.	.
